MrgX1 antagonist = blocks BAM8-22 activation of human MrgX1 receptor | Q96LB2 | MRGX1-HEK293 calcium flux, Fluo-4, BAM8-22 antagonism; active compounds read low | B-score at 10 µM | 1.3% of 310,000 active;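 active = calcium-response B-score plate-corrected more than 3 library SD below zero, starting fluorescence within 5 deviations, no agonist response on first addition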;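 note: peak minus trough fluorescence over baseline after final BAM8-22 challenge near maximal dose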
Target sequence (Q96LB2 whole entry, looked up): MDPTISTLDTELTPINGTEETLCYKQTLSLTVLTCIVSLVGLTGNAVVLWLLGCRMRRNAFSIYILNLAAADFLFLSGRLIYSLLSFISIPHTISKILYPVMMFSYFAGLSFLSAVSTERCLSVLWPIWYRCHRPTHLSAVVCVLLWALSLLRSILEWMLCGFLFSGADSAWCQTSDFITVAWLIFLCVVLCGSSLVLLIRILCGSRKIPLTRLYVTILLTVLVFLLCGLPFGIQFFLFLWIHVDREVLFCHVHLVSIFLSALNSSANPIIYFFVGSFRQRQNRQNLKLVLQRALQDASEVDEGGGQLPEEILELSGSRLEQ
RGS4 pot = RGS4 potentiation or activation; HEK293 M3R/inducible RGS4, carbachol calcium flux Fluo4; active compounds read low; B-score at 10 µM; 0.92% of 310,000 active; AID 463111;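 active = B-score of the integrated calcium signal more than 4 SD below the library mean, with starting fluorescence not abnormally high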;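 note: negative B-score means reduced calcium response which marks RGS4 activation or potentiation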
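System: HEK293 FlpIn-TREx cells, stable M3R, doxycycline-inducible RGS4. Timing: overnight RGS4 induction, 30 min dye load 37 °C, 20 min compound RT. Also added: carbachol, ECmax concentration. Measured by: Fluo4 fluorescence kinetic imaging of calcium. Evaluation: integrated calcium ratio converted to B score.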
MrgX1 PAM = human MrgX1 positive allosteric modulation, primary screen; Q96LB2; MrgX1-HEK293, Fluo-4 calcium flux, FDSS; active compounds read high; B-score at 10 µM; 0.63% of 310,000 active;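 active = plate-corrected calcium response at least 3 library SD above typical, normal starting fluorescence, not activating the receptor alone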;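 note: compound read alongside a low EC10 to EC30 dose of BAM8-22 agonist; peak minus trough fluorescence over baseline measured at the second addition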
RGS4 inh = inhibitors of human RGS4; P49798; HEK293 M3R/RGS4 inducible, Fluo-4 calcium flux; active compounds read high; triggered by carbachol at its EC20; B-score at 10 µM; 0.45% of 310,000 active; AID 463165;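 active = B-score, a plate-corrected calcium signal, over three deviations above library mean, with baseline fluorescence within five deviations of library mean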;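 note: RGS4 expression induced by doxycycline in cells with stable M3 receptor; B-score is computed from the integrated fluorescence ratio over baseline after carbachol; higher B-score means a larger calcium signal and so more RGS4 inhibition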
Target sequence (P49798 whole entry, looked up): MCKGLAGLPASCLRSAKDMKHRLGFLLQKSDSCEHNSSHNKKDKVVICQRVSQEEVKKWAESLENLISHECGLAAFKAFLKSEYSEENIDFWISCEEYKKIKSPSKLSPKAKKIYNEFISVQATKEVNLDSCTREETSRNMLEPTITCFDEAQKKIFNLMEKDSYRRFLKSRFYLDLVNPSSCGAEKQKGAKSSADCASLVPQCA
MrgX1 agonist = activates human MrgX1 receptor signaling | MrgX1-HEK293 cells, Fluo-4 calcium fluorescence, agonist mode; active compounds read high | B-score at 10 µM | 0.44% of 310,000 active | AID 588627;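 active = calcium response B-score plate-corrected fluorescence ratio at least 3 library SD, with starting fluorescence B-score inside 5 SD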
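Test system: HEK293 cells stably expressing human MrgX1 receptor; Input: fifteen thousand cells per well; Dosing: compound delivered in addition one of three; Schedule: overnight seeding, then 1 h dark dye loading; Technique: Fluo-4 NW calcium fluorescence; Measure: B-scored fluorescence response ratio; Controls: positive and negative controls per plate.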
RGS4 block valid = RGS4 inhibitor validation; shares compounds with RGS4 inh; HEK293 M3R/RGS4, carbachol calcium Fluo-4 fluorescence; carbachol added at its EC20; 0 = buffer wells, 100 = carbachol control; calcium response, % at 10 µM; 65% of 1,700 active; AID 492999;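 active = duplicate-averaged calcium response above the buffer-only control mean plus 5 SD of those controls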;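 note: integrated fluorescence ratio F max minus min over baseline F0; higher response in RGS4-induced cells means RGS4 inhibition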
M3R Ca ctr = checks RGS4 inhibitor effects in non-induced HEK293 M3R cells. 20% of 1,900 active. AID 493000. shares compounds with RGS4 inh. carbachol calcium Fluo-4; submaximal (EC20) carbachol stimulus; buffer wells 0%, carbachol control wells 100%. activity (percent), % at 10 µM; call rule not given here;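 note: RGS4 induction absent so cells express M3R without RGS4; higher means more calcium signal and flags a non-specific hit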
RGS4 inh ctr2 = second counter-screen for RGS4 inhibitors: non-induced cells without carbachol. calcium response (agonist-mode artifact), % at 10 µM. shares compounds with RGS4 inh. 22% of 1,900 active. AID 493001. HEK293 M3R/RGS4 non-induced, Fluo-4 calcium, no carbachol; normalised: buffer wells 0%, carbachol wells 100%;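 active = duplicate-averaged calcium rise in uninduced cells above buffer wells' mean plus 5 SD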
Active calls of the source: *; i = inactive; . = no result shown. An excerpt weighted towards active compounds, which were near 3.5% of everything screened.

SMILES	MrgX1 antagonist	RGS4 pot	MrgX1 PAM	RGS4 inh	MrgX1 agonist	RGS4 block valid	M3R Ca ctr	RGS4 inh ctr2
Cc1ccc(Cn2c(=N)n(CC(=O)c3ccccc3)c3ccccc32)cc1	i	i	i	5.3*	i	24%*	34%*	31%*
COC(=O)c1ccc(NC(=S)NC2CCCCC2)cc1	i	i	i	i	i	.	.	.
CCN(CC)CCCNc1ncnc2ccccc12	i	i	i	i	i	.	.	.
COc1ccccc1C(=O)NC1CCN(C(=S)NCCc2ccccc2)CC1	i	i	i	i	i	.	.	.
COc1ccccc1NC(=O)Cn1cc(C(=O)c2ccco2)c2ccccc21	i	i	i	i	i	.	.	.
CCN(CC)c1ccc(/C=N/N2CCOCC2)c(O)c1	i	i	i	i	i	.	.	.
C=CCNC(=O)c1ccncc1	i	i	i	i	i	.	.	.
CC(C)(C)c1nn(-c2ccccc2)c2nc(Cl)c(C=O)cc12	i	i	i	5*	i	13%*	30%*	i
Cc1ccc(-c2ccc(C(=O)NCc3ccc(Cl)cc3)o2)c2ccccc12	i	i	i	4.8*	i	i	i	16%*
O=C(CCN1CCc2ccccc2C1)c1ccc2c(c1)OCCO2	i	i	i	6.7*	i	20%*	i	14%*
O=C(OCc1nc2scc(-c3ccccc3)c2c(=O)[nH]1)c1cc(Cl)ccc1[N+](=O)[O-]	i	i	i	6.2*	i	24%*	i	i
Cc1cccc2sc(NNC(=O)c3ccc(S(=O)(=O)N4CCCC(C)C4)cc3)nc12 (stereo not drawn)	i	i	i	i	i	i	i	i
O=C(/C=C/c1cccnc1)c1cc(F)ccc1O	i	i	i	5*	i	22%*	72%*	i
O=C(NCCc1ccccc1)c1cc(S(=O)(=O)N2CCCC2)ccc1F	i	i	i	i	i	.	.	.
Nc1nc2ccc(S(=O)(=O)c3ccc4nc(N)sc4c3)cc2s1	i	i	i	6.3*	i	i	i	i
C=CCOC(=O)C1=C[C@@H](c2coc3ccccc3c2=O)C[C@@H](OCCCCO)O1	i	i	i	i	i	.	.	.
CCc1nnc(NC(=O)CCN2C(=O)/C(=C/c3cc(OC)c(OC)c(OC)c3)SC2=S)s1	i	i	i	i	i	.	.	.
CC/C(=N/Nc1ccc(Cl)cc1)c1cnnc(SC)n1	i	i	i	i	i	.	.	.
CCOC(=O)C1=C(CC)Nc2ccccc2N=C1NC(=O)CCNC(C)=O	i	i	i	i	i	.	.	.
C/C(=N\N=C(/N)SC1CC(=O)N(c2ccccc2)C1=O)c1cccs1 (stereo not drawn)	i	i	i	i	i	.	i	i
Cn1c(CN2CCCCC2)nc2cc(NC(=O)c3ccc(Cl)cc3)ccc21	i	i	i	i	i	.	.	.
CCn1nc([N+](=O)[O-])c2c(-c3nc4ccccc4o3)c(N)n(CCCOC)c2c1=O	i	i	i	i	i	.	.	.
N#C/C(=C(/O)C(Cl)c1ccccc1)c1nc2ccccc2s1 (stereo not drawn)	i	i	i	5.1*	i	6.5%*	i	i
Cc1ccc(-n2nc3c(SCCN4CCOCC4)nnc(C)c3c2C)cc1	i	i	i	i	i	.	.	.
CC1=CC(C)(C)N(C(=O)CCl)c2cc(C)ccc21	i	i	i	i	i	.	.	.
SMILES	MrgX1 antagonist	RGS4 pot	MrgX1 PAM	RGS4 inh	MrgX1 agonist	RGS4 block valid	M3R Ca ctr	RGS4 inh ctr2
CCOC(=O)c1ccccc1NC(=O)C1CSC2(C)CCC(=O)N12 (stereo not drawn)	i	i	i	i	i	.	.	.
Cc1c(Cl)ccc2c(C(=O)O)cc(-c3ccccc3)nc12	i	i	i	5.8*	i	22%*	40%*	i
COC(=O)c1c(C)oc2c1cc(NS(=O)(=O)c1ccc(C(=O)O)cc1)c1ccccc12	i	i	i	5.6*	i	16%*	i	i
c1ccc2c(c1)OCC(c1csc3ncnc(N4CCCCC4)c13)O2 (stereo not drawn)	i	i	i	i	i	.	.	.
O=C(/C=C/c1ccc([N+](=O)[O-])cc1)c1cccs1	i	i	i	12*	i	8.0%*	38%*	i
CC(OC(=O)CCN=C1NS(=O)(=O)c2ccccc21)C(=O)Nc1ccc(N(C)C)cc1 (stereo not drawn)	i	i	i	i	i	.	.	.
Cc1cc(N2CCOCC2)ccc1/C=C\[N+](=O)[O-]	i	i	i	27*	67*	98%*	57%*	75%*
COc1ccc(C2CC(=O)C=C(NCc3ccccc3)C2)cc1 (stereo not drawn)	i	i	i	i	i	.	.	.
COc1ccc(-c2csc(NC(=O)c3nc(-c4ccccc4)oc3C)n2)cc1	i	i	i	i	i	.	.	.
O=C(NCc1cccnc1)/C(=C/c1ccccc1)NC(=O)c1ccccc1	i	i	i	5.2*	i	i	i	i
CCSc1n[nH]c2nc3c(c(=O)n12)C1(CCCC1)Cc1ccccc1-3	i	i	i	i	i	.	i	i
O=C(NCc1cccc(C(F)(F)F)c1)c1ccc2c(c1)OCO2	.	i	.	i	.	.	.	.
COC(=O)CNc1nc(-c2cccnc2)nc2ccccc12	i	.	i	.	i	.	.	.

From PubChem
